Results: ChEMBL document CHEMBL1130321, “Synthesis and in vitro activity of 3 beta-substituted-3 alpha-hydroxypregnan-20-ones: allosteric modulators of the GABAA receptor” (J Med Chem, 1997)

How the values were obtained:
[1] = target: T1, GABA-A receptor; alpha-1/beta-2/gamma-2 (Homo sapiens, UniProt P14867+P18507+P47870); assay: Potentiation of GABA-activated currents in Xenopus oocytes expressing cloned human alpha-1-beta-2-gamma-2L subunits of GABA-A receptor; format: functional, cell-based, Oocyte
T1 sequence (P14867 whole entry): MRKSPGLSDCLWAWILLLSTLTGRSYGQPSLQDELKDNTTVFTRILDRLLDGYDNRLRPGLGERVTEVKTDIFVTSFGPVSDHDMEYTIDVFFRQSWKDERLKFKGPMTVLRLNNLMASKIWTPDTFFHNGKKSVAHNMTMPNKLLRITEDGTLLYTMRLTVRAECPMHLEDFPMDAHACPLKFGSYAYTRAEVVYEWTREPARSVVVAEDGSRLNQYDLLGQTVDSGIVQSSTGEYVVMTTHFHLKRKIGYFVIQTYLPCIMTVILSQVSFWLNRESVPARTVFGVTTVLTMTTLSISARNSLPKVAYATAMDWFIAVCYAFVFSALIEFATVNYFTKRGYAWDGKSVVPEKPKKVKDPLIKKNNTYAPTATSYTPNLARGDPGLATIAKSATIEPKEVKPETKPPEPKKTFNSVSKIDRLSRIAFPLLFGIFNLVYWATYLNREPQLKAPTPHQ
T1 sequence (P47870 whole entry): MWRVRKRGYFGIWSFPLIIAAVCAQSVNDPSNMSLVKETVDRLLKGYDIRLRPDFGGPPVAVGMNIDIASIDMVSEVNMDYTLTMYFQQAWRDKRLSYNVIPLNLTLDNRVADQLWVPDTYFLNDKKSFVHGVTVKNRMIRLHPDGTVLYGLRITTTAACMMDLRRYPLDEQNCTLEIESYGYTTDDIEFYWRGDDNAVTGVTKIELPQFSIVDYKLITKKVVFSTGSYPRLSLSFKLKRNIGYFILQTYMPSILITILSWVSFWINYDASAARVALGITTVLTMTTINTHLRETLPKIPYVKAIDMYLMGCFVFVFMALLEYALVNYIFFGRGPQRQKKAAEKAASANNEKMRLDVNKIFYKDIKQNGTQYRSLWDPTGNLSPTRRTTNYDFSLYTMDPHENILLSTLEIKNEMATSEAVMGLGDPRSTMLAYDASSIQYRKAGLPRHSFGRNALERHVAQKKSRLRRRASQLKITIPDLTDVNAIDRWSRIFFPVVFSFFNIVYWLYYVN
T1 sequence (P18507 whole entry): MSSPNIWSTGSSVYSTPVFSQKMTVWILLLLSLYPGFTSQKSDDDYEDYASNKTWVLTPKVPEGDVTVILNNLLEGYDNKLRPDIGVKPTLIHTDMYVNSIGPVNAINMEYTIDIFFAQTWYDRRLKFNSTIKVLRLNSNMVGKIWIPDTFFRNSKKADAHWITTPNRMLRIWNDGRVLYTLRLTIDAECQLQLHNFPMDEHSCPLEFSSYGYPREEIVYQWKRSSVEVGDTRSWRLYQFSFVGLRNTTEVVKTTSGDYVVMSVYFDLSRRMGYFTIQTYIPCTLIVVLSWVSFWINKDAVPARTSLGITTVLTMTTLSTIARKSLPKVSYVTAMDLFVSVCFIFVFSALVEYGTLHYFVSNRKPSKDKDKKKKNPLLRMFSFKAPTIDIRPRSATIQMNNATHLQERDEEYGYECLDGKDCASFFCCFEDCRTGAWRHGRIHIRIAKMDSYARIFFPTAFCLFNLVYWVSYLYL
Procedure, shortened: (§1)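 Xenopus oocytes were injected with human α1, β2 and γ2L cRNAs at 1:1:1, ~1 ng each. Two-electrode voltage clamp was done in frog Ringer (HEPES 5 mM, pH 7.4). Currents were scaled to the maximum elicited by 3 mM GABA. Steroid was applied in increasing concentrations to a fixed GABA response of ~0.05 fractional current, with DMSO 0.3% final. Data were fitted to a four-parameter logistic and given as mean ± SEM.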

Rattus norvegicus [2] = species on record: Rattus norvegicus; assay: Percent of maximal extent of inhibition was calculated by fitting [35S]TBPS inhibition data to a sigmoid function (rat brain cortical P2 membranes).; format: functional
Procedure, shortened: (§2)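 Rat cortical P2 membranes washed in 200 mM NaCl/50 mM Na-K phosphate pH 7.4. Incubated with 2 nM [35S]TBPS, 5 µM GABA and compound at nine concentrations from 1 nM to 10 µM final (DMSO 0.5% final), 90 min at room temperature. Nonspecific binding was defined with 2 µM unlabeled TBPS. Read-out was filtration and scintillation counting. IC50 and Imax came from partial or full inhibition fits chosen by F-test. Values are mean ± SEM of 3-9 experiments.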

[3] = target: T2, GABA-A receptor; alpha-1/beta-2/gamma-2 (Homo sapiens) (UniProt P14867+P47870+P18507); assay: Efficacy as fractional response (FR) relative to GABA maximal current elicited in Xenopus oocytes; format: functional, cell-based; conditions: Oocyte; procedure, shortened: as §1
[4] = target: GABA-A receptor; anion channel; assay: Ability to allosterically modulate the binding of [35S]TBPS to gamma-aminobutyric-acid A receptor in rat brain cortical P2 membranes.; format: cell membranes, Membrane; procedure, shortened: as §2
Rattus norvegicus [5] = species on record: Rattus norvegicus; assay: Percent of maximal extent of inhibition was calculated by fitting [35S]TBPS inhibition data to a sigmoid function (rat brain cortical P2 membranes) at 10 uM concentration; format: functional
Procedure, shortened: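 Rat cortical P2 membranes washed in 200 mM NaCl/50 mM Na-K phosphate, pH 7.4. Incubated 90 min at room temperature with 2 nM [35S]TBPS, 5 μM GABA and steroid in DMSO (0.5% final). Nonspecific binding defined with 2 μM unlabeled TBPS. Filtration, scintillation counting. Partial or full inhibition model chosen by F-test.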

[6] = target: GABA-A receptor; anion channel; assay: Allosteric modulation of [35S]TBPS binding to Gamma-aminobutyric acid A receptor in rat brain cortical P2 membranes (inhibits binding with two components); format: cell membranes, Membrane; procedure, shortened: as §2
[7] = target: T2, GABA-A receptor; alpha-1/beta-2/gamma-2 (Homo sapiens); assay: Hill value, slope calculated from GABA-current potentiation in Xenopus oocytes; format: functional, cell-based; conditions: Oocyte
Procedure, shortened: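 Xenopus oocytes injected 1:1:1 with human α1, β2, γ2L cRNAs (~1 ng each per cell); two-electrode voltage clamp in frog Ringer (NaCl 115, KCl 2, CaCl2 1.8, HEPES 5 mM, pH 7.4). Steroid DMSO stocks diluted […] (DMSO 0.3% final). Increasing steroid applied on a GABA response set to ~5% of the 3 mM GABA maximum. Data fit to a four-parameter logistic; mean ± SEM.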

CC(=O)[C@H]1CC[C@H]2[C@@H]3CC[C@H]4C[C@@](O)(C(F)(F)F)CC[C@]4(C)[C@H]3CC[C@]12C
EC50 [1]: 390 nM
Imax (Rattus norvegicus [2]): 44%
Efficacy [3]: 0.3
IC50 [4]: 266 nM

CSC[C@@]1(O)CC[C@@]2(C)[C@@H](CC[C@@H]3[C@@H]2CC[C@]2(C)[C@@H](C(C)=O)CC[C@@H]32)C1
IC50 [4]: > 10000 nM
Imax (Rattus norvegicus [5]): 46%

CC(=O)[C@H]1CC[C@H]2[C@@H]3CC[C@H]4C[C@@](O)(CO)CC[C@]4(C)[C@H]3CC[C@]12C
EC50 [1]: ~20000 nM
Imax (Rattus norvegicus [2]): 101%
IC50 [4]: 2130 nM

CC(=O)[C@H]1CC[C@H]2[C@@H]3CC[C@@H]4C[C@H](O)CC[C@]4(C)[C@H]3CC[C@]12C [ELTANOLONE]
Imax (Rattus norvegicus [2]): 65%
IC50 [6]: 44 nM

CC(=O)[C@H]1CC[C@H]2[C@@H]3CC[C@H]4C[C@](C)(O)CC[C@]4(C)[C@H]3CC[C@]12C [GANAXOLONE]
EC50 [1]: 260 nM
Imax (Rattus norvegicus [2]): 94%
Efficacy [3]: 0.8
IC50 [4]: 80 nM

CC(=O)[C@H]1CC[C@H]2[C@@H]3CC[C@H]4C[C@@](O)(CN(C)C)CC[C@]4(C)[C@H]3CC[C@]12C
EC50 [1]: > 50000 nM
Imax (Rattus norvegicus [2]): 0%
IC50 [4]: > 10000 nM

CC(=O)[C@H]1CC[C@H]2[C@@H]3CC[C@H]4C[C@@](O)(CN=[N+]=[N-])CC[C@]4(C)[C@H]3CC[C@]12C
EC50 [1]: 150 nM
Imax (Rattus norvegicus [2]): 99%
Efficacy [3]: 0.8
IC50 [4]: 27 nM

CC(=O)[C@H]1CC[C@H]2[C@@H]3CC[C@H]4C[C@@](O)(CC#N)CC[C@]4(C)[C@H]3CC[C@]12C
Imax (Rattus norvegicus [2]): 38%
Hill coefficient [7]: 1
IC50 [4]: 614 nM

CC(=O)[C@H]1CC[C@H]2[C@@H]3CC[C@H]4C[C@@](O)(COCc5ccccc5)CC[C@]4(C)[C@H]3CC[C@]12C
Imax (Rattus norvegicus [2]): 57%
Hill coefficient [7]: 1.6
IC50 [4]: 376 nM

CC(=O)[C@H]1CC[C@H]2[C@@H]3CC[C@@H]4C[C@@](O)(CCl)CC[C@]4(C)[C@H]3CC[C@]12C
Imax (Rattus norvegicus [2]): 103%
IC50 [4]: 243 nM

COC[C@@]1(O)CC[C@@]2(C)[C@H](CC[C@@H]3[C@@H]2CC[C@]2(C)[C@@H](C(C)=O)CC[C@@H]32)C1
Imax (Rattus norvegicus [2]): 103%
IC50 [4]: 40 nM

CC(=O)[C@H]1CC[C@H]2[C@@H]3CC[C@H]4C[C@H](O)CC[C@]4(C)[C@H]3CC[C@]12C [BREXANOLONE]
EC50 [1]: 160 nM
Imax (Rattus norvegicus [2]): 95%
Efficacy [3]: 0.91
IC50 [4]: 51 nM

CCCC(C)C1(CC)C(=O)NC(=O)NC1=O (stereo not drawn)
Imax (Rattus norvegicus [2]): 100%
Hill coefficient [7]: 1
